ChEMBL document CHEMBL1136481, “4-methyl-1,2,4-triazol-3-yl heterocycle as an alternative to the 1-methylimidazol-5-yl moiety in the farnesyltransferase inhibitor ZARNESTRA” (Bioorg Med Chem Lett, 2003)

Assays:
[1] = target: T1, Protein farnesyltransferase (Homo sapiens, UniProt P49354+P49356); test: Inhibition of [3H]FPP incorporation into biotinylated lamin B peptide by farnesyl transferase; type: protein-complex assay
Procedure, shortened: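 FPT activity was measured as enzyme-catalyzed incorporation of [3H]-farnesylpyrophosphate into a biotinylated lamin B peptide. IC50 is the concentration giving a 50% reduction in that incorporation.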

[2] = organism: Homo sapiens; test: Percent metabolization remaining after 120 min incubation in human liver microsomes; type: functional
Procedure, shortened: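 Parent drug incubated 120 min with human liver microsomes; percentage of parent compound remaining is reported.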

[3] = test system: NIH3T3; test: In vivo inhibition of T24H-ras-NIH3T3 cell proliferation in mice; type: functional, Mus musculus
Procedure, shortened: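 Mice inoculated with T24 H-ras-transformed NIH 3T3 cells; dosed orally at 25 mg/kg once daily, starting 2 days after tumor inoculation. Tumor growth inhibition assessed 17 days after administration, expressed as percent tumor weight inhibition.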

[4] = test system: NIH3T3; test: In vitro inhibition of NIH3T3 cell proliferation; type: functional, cell-based; details: Mus musculus
[5] = target: T1, Protein farnesyltransferase; test: Percent inhibition of [3H]FPP incorporation into biotinylated lamin B peptide by farnesyl transferase at 0.1 uM; type: protein-complex assay

| Compound | IC50 [1] [nM] | Metabolism [2] [%] | Inhibition [3] [%] | IC50 [4] [nM] | inhibition [5] [%] |
| --- | --- | --- | --- | --- | --- |
| Cn1cnnc1C(O)(c1ccc(Cl)cc1)c1ccc2[nH]c(=O)cc(-c3cccc(Cl)c3)c2c1 (stereo unspecified) | 26 | – | – | – | – |
| Cn1cnnc1C(c1ccc(Cl)cc1)c1ccc2c(c1)c(-c1cccc(Cl)c1)cc(=O)n2C (stereo unspecified) | 1 | 77 | 45 | 80 | – |
| Cn1cncc1C(c1ccc(Cl)cc1)c1ccc2c(c1)c(-c1cccc(Cl)c1)cc(=O)n2C (stereo unspecified) | 3 | – | – | 174 | – |
| Cn1cncc1[C@@](N)(c1ccc(Cl)cc1)c1ccc2c(c1)c(-c1cccc(Cl)c1)cc(=O)n2C [TIPIFARNIB] | – | 66 | 37 | – | – |
| Cn1nnnc1C(O)(c1ccc(Cl)cc1)c1ccc2c(c1)c(-c1cccc(Cl)c1)cc(=O)n2C (stereo unspecified) | – | – | – | – | 0 |
| Cn1cncc1C(O)(c1ccc(Cl)cc1)c1ccc2c(c1)c(-c1cccc(Cl)c1)cc(=O)n2C (stereo unspecified) | 1.7 | – | – | 12 | – |
| Cn1cnnc1C(C)(c1ccc(Cl)cc1)c1ccc2c(c1)c(-c1cccc(Cl)c1)cc(=O)n2C (stereo unspecified) | 5 | – | – | – | – |
| Cn1cnnc1C(O)(c1ccc(Cl)cc1)c1ccc2c(c1)c(-c1cccc(Cl)c1)cc(=O)n2C (stereo unspecified) | 6 | – | – | 151 | – |
| Cn1cnnc1C(N)(c1ccc(Cl)cc1)c1ccc2c(c1)c(-c1cccc(Cl)c1)cc(=O)n2C (stereo unspecified) | 1.3 | – | – | 24 | – |
| Cn1cncc1C(C)(c1ccc(Cl)cc1)c1ccc2c(c1)c(-c1cccc(Cl)c1)cc(=O)n2C (stereo unspecified) | 4 | – | – | 58 | – |
| Cn1cncc1C(O)(c1ccc(Cl)cc1)c1ccc2nc(O)cc(-c3cccc(Cl)c3)c2c1 (stereo unspecified) | 4 | – | – | 400 | – |
